CHOP UPR activ – activators of apoptotic CHOP UPR arm, primary screen, cell-based, CHO-CHOP luciferase reporter, luminescence, uHTS; UPR activation; percent of tunicamycin response over DMSO baseline; activation, % at 10 µM; 0.34% of 330,000 active; AID 449763, 2010;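 active means at 10 µM dose, activation of 40% or more, normalized to positive control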
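measured by = luciferase luminescence | assay system = CHO-CHOP cells, stable luciferase reporter of PERK-eIF2a-CHOP signalling | amount = 500 reporter cells seeded per well | timing = 6 h compound exposure at 37 °C after overnight seeding | controls = positive tunicamycin 10 µg/mL, negative DMSO alone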
GAA850 FXN act – FXN promoter activators, primary screen, cell-based, luciferase luminescence, HEK293 lucGAA850 | activation, % at 6 µM | AID 540364, 2011 | HEK293 lucGAA850 FXN promoter luciferase reporter, 24 h; percent of 10 µM SAHA response | 0.56% of 360,000 active;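 active means activation above the average of all compounds screened plus 3 SD, cutoff fixed separately per campaign, cut at about 7.5% in these data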
XBP1 UPR activ – activators of adaptive XBP1 UPR arm, primary screen, cell-based, CHO-XBP1 luciferase reporter, luminescence, uHTS; IRE1-XBP1 UPR activation; percent of tunicamycin response, DMSO as zero; activation, % at 20 µM; 0.33% of 330,000 active;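 active means versus positive control, 20 µM dose yields 30% or more activation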
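Material: CHO cell line with stable XBP1 luciferase reporter; buffer or medium: F12 medium containing 10% fetal bovine serum; compound: single point, 20 µM final compound, 1% DMSO; incubation: 6 h treatment, 37 °C; measured by: glow luminescence from Steady-Glo reagent; evaluation: activation, % of tunicamycin; control set: tunicamycin high, DMSO low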
CHOP inh – inhibitors of CHOP promoter induction, primary screen, cell-based, unfolded protein response, luciferase reporter | 3.8% of 220,000 active | AID 2732, 2010 | inhibition, % at 10 µM | CHO-K1 CHOP-promoter luciferase, tunicamycin-induced, 15-18 h;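 active means compounds that reduced the stress-induced luciferase reporter signal by more than about 70% of percent inhibition, limit read from the data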
CHOP confirm – retest of CHOP induction inhibitors, confirmation, cell-based; inhibition, % at 10 µM; shares compounds with CHOP inh; 45% of 2,100 active; CHO-CHOP promoter luciferase reporter, tunicamycin-induced, luminescence; AID 504437, 2011;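 active means mean of three repeat readings of reporter signal inhibition above a set limit, cut at about 70% in these data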
Each line names hits and unclear results; the compound was inactive in the other large screens (follow-up assays come after a bar, where shown). The sample as a whole holds a higher share of hits than the screen did.

FC(F)(F)c1cccc(Sc2nc(-c3ccccc3)nnc2C(F)(F)F)c1	CHOP inh 108 | CHOP confirm 109
COc1cccc(C(C)(O)c2nc(-c3ccc(F)cc3OC)cs2)c1 (configuration not stated)	none (no result: CHOP UPR activ, XBP1 UPR activ, CHOP inh)
Cc1cccnc1C(NC(=O)C1CCN(Cc2ccc(Oc3ccccc3)cc2)CC1)c1ccc(F)cc1 (configuration not stated)	none (no result: CHOP UPR activ, XBP1 UPR activ, CHOP inh)
CCOC(=O)C(=O)N/N=C/c1cccc(Br)c1	none
ClC(Cl)(c1nnnn1-c1ccccc1)c1nnnn1-c1ccccc1	CHOP inh 108 (no result: CHOP UPR activ, XBP1 UPR activ) | CHOP confirm inactive
CCc1ccc(NSc2ccccc2[N+](=O)[O-])cc1	CHOP inh 102 | CHOP confirm inactive
O=C(Nc1ccc(F)cc1)c1ccccc1Oc1ccc(C(F)(F)F)cc1[N+](=O)[O-]	CHOP inh 106 | CHOP confirm inactive
CCc1ccc2c(c1)NC(=O)C2(C)Cc1ccc(F)cc1 (configuration not stated)	none (no result: CHOP UPR activ, XBP1 UPR activ, CHOP inh)
O=C1ON=C(c2ccccc2)/C1=C/c1ccco1	CHOP inh 104 | CHOP confirm inactive
Cn1c(-c2cc(Cl)ccc2O)nc2c1c(=O)[nH]c(=O)n2Cc1ccccc1	none
CCCCC(CC)C(=O)Oc1ccc(O)c(C(C)(C)C)c1 (configuration not stated)	CHOP inh 104 | CHOP confirm 117
CN(C(=O)CN1CCN(c2cc(-c3ccc(-c4ccccc4)cc3)ncn2)CC1)c1ccccc1	none (no result: CHOP UPR activ, XBP1 UPR activ, CHOP inh)
COc1ccc(-c2[nH]ncc2N=Nc2cc(C)cc(C)c2)cc1	CHOP inh 104 | CHOP confirm 102
Cc1ccccc1CS(=O)(=O)c1nnc([C@H](CC(C)C)NC(=O)OC(C)(C)C)o1	CHOP inh 107.5 | CHOP confirm 122.8
COc1cc(CNc2ncnc3c2ncn3[C@H]2CN(Cc3cc(OC)c(OC)c(OC)c3)C[C@@H](CO)O2)cc(OC)c1OC	none (no result: CHOP UPR activ, XBP1 UPR activ, CHOP inh)
CCCCC1=CC2=C(c3ccco3)C(=O)C(C)(OC(=O)c3ccc(OC)cc3)C(=O)C2=CN1Cc1ccccc1 (configuration not stated)	CHOP inh 105 | CHOP confirm 73
COc1cccc(/C=C/c2ccc3cccc(O)c3n2)c1OC	none (no result: CHOP inh)
CC(C)OC(=O)c1ccc(NC(=O)c2cccc(-n3cnnn3)c2)cc1	none (no result: CHOP inh)
COc1ccccc1NC(=O)c1c(Nc2ccccc2C)sc(C(=O)Nc2cccc(Cl)c2)c1N	CHOP inh 100 | CHOP confirm 131
Cc1nn(-c2ccccc2Cl)c(Cl)c1/C=N/Nc1nc2ccccc2s1	CHOP inh 96.7 | CHOP confirm 98.4
CCOc1ccc(/C(=N\O)C(C)NO)cc1 (configuration not stated)	CHOP inh 104 | CHOP confirm inactive
Oc1ccc(Br)cc1-c1nc2cnccn2c1NC1CCCCC1	CHOP inh 98 | CHOP confirm 87
Nc1nc(N=Nc2ccc(O)cc2)cc(=O)[nH]1	none (no result: CHOP UPR activ, XBP1 UPR activ, CHOP inh)
Cc1c(C(=O)NCCc2ccccc2)oc2ccccc12	none (no result: CHOP inh)
O=C(Nc1cccc(-c2nc3ccccc3[nH]2)c1)c1cccc(NC(=O)c2ccco2)c1	CHOP inh 107.0 | CHOP confirm inactive
O=C(N/N=C/C(Br)=C\c1ccccc1)c1cccs1	none
Cc1ccc(NC(=S)NCCSc2ccc(Cl)cc2)cc1	none
COc1ccc(C(O)c2ncc(-c3cccc(OCc4ccccc4)c3)[nH]2)cc1F (configuration not stated)	none (no result: CHOP UPR activ, XBP1 UPR activ, CHOP inh)
CS(=O)(=O)N(CC(=O)N/N=C/c1ccccc1C(=O)O)c1cccc(Cl)c1Cl	none
CCCC1NC(=O)c2cc3ccccc3cc2-n2c1nc1cc(F)ccc1c2=O (configuration not stated)	none (no result: CHOP UPR activ, XBP1 UPR activ, CHOP inh)
CCOc1cc(N2CCOCC2)c(OCC)cc1NC(=O)c1cc(-c2ccco2)nc2ccccc12	CHOP inh 105 | CHOP confirm inactive
CCN(CC)CCOc1ccc(/C(=C(/Cl)c2ccccc2)c2ccccc2)cc1	CHOP inh 99 | CHOP confirm inactive
CCCOc1ccc(/C=N/NC(=O)C2CCCN2S(=O)(=O)c2ccc(Cl)cc2)cc1 (configuration not stated)	none
COc1ccc(/C=N/N=C(\N)c2nonc2N)cc1	none (no result: CHOP UPR activ, XBP1 UPR activ)
COc1ccc(-c2ccnc(SCC(=O)c3ccc(OC)c(OC)c3)n2)cc1	none
Cc1nnc(NC(=O)c2sc3nc(-c4cccs4)cc(C(F)(F)F)c3c2N)s1	CHOP inh 106.2 | CHOP confirm 94.0
Cc1ccc(Cl)cc1NC1=C/C(=N\S(=O)(=O)c2cccs2)c2ccccc2C1=O	CHOP inh 109 | CHOP confirm 116
Cc1ccc(NC2=C/C(=N\S(=O)(=O)c3cccs3)c3ccccc3C2=O)c(C)c1	none (no result: CHOP inh) | CHOP confirm 119
Cc1ccc(C(=O)c2ccc(C)cc2)cc1	none
Nc1c(S(=O)(=O)c2ccccc2)c2nc3ccccc3nc2n1/N=C/c1cccc(O)c1	CHOP inh 103 | CHOP confirm 72
C=C(C)COc1ccc(-c2[nH]ncc2-c2ccccc2OC)c(O)c1	CHOP inh 106 | CHOP confirm inactive
COC(=O)C(Cc1cnc(Cl)s1)(C(=O)OC)c1ccc(C(F)(F)F)cc1[N+](=O)[O-]	CHOP inh 98 | CHOP confirm inactive
O=c1c2ccccc2c(C=Nc2cccc(O)c2)c(O)n1-c1ccc2c(c1)OCO2	CHOP inh 107 | CHOP confirm inactive
CC1CCN(C(=O)/C(=C/c2ccccc2Cl)c2ccccc2)CC1	CHOP inh 101 | CHOP confirm 88
O=C(CN1C(=O)S/C(=C\c2ccc(Cl)cc2)C1=O)NNC(=O)c1ccccc1O	CHOP inh 106 (no result: CHOP UPR activ, XBP1 UPR activ) | CHOP confirm inactive
CCOC(=O)c1cnc(-n2nc(C)cc2C)nc1NNc1ncc(-c2ccccc2)cn1	none (no result: GAA850 FXN act)
O=C(NC(=S)Nc1ccc2oc(-c3cccnc3)nc2c1)c1cccc(Cl)c1	CHOP inh 99 | CHOP confirm inactive
Nc1cccc(Nc2nc(OC(C(F)(F)F)C(F)(F)F)nc(OC(C(F)(F)F)C(F)(F)F)n2)c1	CHOP inh 100 | CHOP confirm 117
Cc1ccc2c(c1)S/C(=C/c1ccc[n+](C)c1)N2CCO	none
Cc1ccc(S(=O)(=O)N(C(=O)c2ccncc2)c2ccc(OC(=O)c3ccncc3)c3ccccc23)cc1	none
Cc1ccc(C2=NN(S(=O)(=O)c3ccccc3)C(c3ccccc3O)C2)cc1 (configuration not stated)	CHOP inh 105.6 (no result: CHOP UPR activ, XBP1 UPR activ) | CHOP confirm inactive
COc1ccc(CNC(=O)CCCn2nc([N+](=O)[O-])cc2C)cc1	none
C[C@@H]1CCCCO[C@H](CN(C)C(=O)c2ccccc2)[C@@H](C)CN([C@H](C)CO)C(=O)c2cc(NC(=O)c3ccncc3)ccc2O1	none (no result: CHOP UPR activ, XBP1 UPR activ, CHOP inh)
COc1ccc(N2CCN(Cc3cc(=O)oc4cc(C)c(Cl)cc34)CC2)cc1	CHOP inh 96 | CHOP confirm inactive
C=C(C)C1CC=C(C)/C(=N/NC(=O)c2ccc(NC(=O)CCC)cc2)C1 (configuration not stated)	none

Assay outcomes as filed in PubChem.
